# Laboratory results as given in ChEMBL document CHEMBL4138178, “Green, unexpected synthesis of bis-coumarin derivatives as potent anti-bacterial and anti-inflammatory agents” (2018).
# Experiments:
# Type in all cases: functional
# [1] = tested on: Enterococcus faecalis; experiment: Antibacterial activity against Enterococcus faecalis MTCC 35550 after 24 hrs by broth microdilution method; conditions: MTCC 35550, 24 h
# Outline: (§1)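 Broth tube dilution in BHI broth, run in triplicate. Strains sub-cultured at 35 °C for 48 h. Inoculum grown in BHI at 35 °C for 2–6 h and adjusted to 0.5 McFarland. Ten-tube serial dilution of compound, 200 µL diluted culture added to each tube. Media plus culture tube as control. Incubated 24 h at 37 °C; MIC read by turbidity.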
# [2] = tested on: Erythrocyte; experiment: Anti-inflammatory activity in human RBC membranes assessed as inhibition of heat-induced hemolysis at 100 ug/mL incubated for 20 mins at 54 degC by UV-VIS spectrometer analysis relative to control
# Outline: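 Washed human RBCs as 40% (v/v) stock in isotonic 10 mM sodium phosphate buffer pH 7.4 with 0.9% NaCl. Compound 0.1 mg/mL in isotonic buffer with 30 µL erythrocyte suspension, duplicate sets. One pair heated at 54 °C for 20 min, other held at 0-5 °C. Spun 3 min at 1300 rpm, supernatant absorbance at 540 nm. % inhibition = 100 × [1 − (OD2−OD1)/(OD3−OD1)]; vehicle control.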
# [3] = tested on: Escherichia coli; experiment: Antibacterial activity against Escherichia coli MTCC 443 after 24 hrs by broth microdilution method; conditions: MTCC 443, 24 h; outline: as §1
# [4] = tested on: Bacillus cereus; experiment: Antibacterial activity against Bacillus cereus after 24 hrs by broth microdilution method
# [5] = tested on: Staphylococcus aureus; experiment: Antibacterial activity against Staphylococcus aureus MTCC 12598 after 24 hrs by broth microdilution method; conditions: MTCC 12598, 24 h; outline: as §1
# [6] = tested on: Prevotella intermedia; experiment: Antibacterial activity against Prevotella intermedia after 24 hrs by broth microdilution method
# [7] = tested on: Pseudomonas aeruginosa; experiment: Antibacterial activity against Pseudomonas aeruginosa MTCC 25668 after 24 hrs by broth microdilution method; conditions: MTCC 25668, 24 h; outline: as §1
Compound,MIC [1] [mg/L],inhibition at 100 µg/mL [2] [%],MIC [3] [mg/L],MIC [4] [mg/L],MIC [5] [mg/L],MIC [6] [mg/L],MIC [7] [mg/L]
CCOC(=O)C1=C(N)Oc2c(c(=O)oc3ccccc23)C1c1cc(=O)oc2c1ccc1ccccc12 (centres undefined),6.25,61.2,1.56,6.25,6.25,6.25,1.56
COc1ccc2oc(=O)cc(C3C(C#N)=C(N)Oc4c3c(=O)oc3ccccc43)c2c1 (centres undefined),3.25,15.3,1.56,6.25,12.5,6.25,1.56
COc1ccc2oc(=O)cc(C3CC(=O)Oc4c3c(=O)oc3ccccc43)c2c1 (centres undefined),6.25,50.5,3.25,6.25,6.25,25,6.25
CCOC(=O)C1=C(N)Oc2c(c(=O)oc3ccccc23)C1c1cc(=O)oc2ccc(C)cc12 (centres undefined),6.25,42.3,1.56,6.25,3.25,6.25,6.25
Cc1ccc2c(C3CC(=O)Oc4c3c(=O)oc3ccccc43)cc(=O)oc2c1 (centres undefined),3.25,36.8,1.56,6.25,6.25,3.25,25
N#CC1=C(N)Oc2c(c(=O)oc3ccccc23)C1c1cc(=O)oc2c1ccc1ccccc12 (centres undefined),1.56,54.4,6.25,1.56,3.25,1.56,25
O=C(O)CC(c1c(O)c2ccccc2oc1=O)c1cc(=O)oc2c1ccc1ccccc12 (centres undefined),1.56,59.1,3.25,6.25,6.25,25,6.25
CCOC(=O)C1=C(N)Oc2c(c(=O)oc3ccccc23)C1c1cc(=O)oc2cc(C)ccc12 (centres undefined),6.25,69.4,6.25,25,12.5,6.25,6.25
Cc1ccc2oc(=O)cc(C(CC(=O)O)c3c(O)c4ccccc4oc3=O)c2c1 (centres undefined),1.56,14.1,3.25,25,1.56,6.25,25
CCOC(=O)C1=C(N)Oc2c(c(=O)oc3ccccc23)C1c1cc(=O)oc2ccc(OC)cc12 (centres undefined),6.25,52.1,6.25,6.25,6.25,1.56,25
O=C(O)c1cn(C2CC2)c2cc(N3CCNCC3)c(F)cc2c1=O [CIPROFLOXACIN],6.25,–,–,6.25,–,6.25,–
O=C1CC(c2cc(=O)oc3ccc(Cl)cc23)c2c(c3ccccc3oc2=O)O1 (centres undefined),3.25,70.7,6.25,25,6.25,6.25,25
CCOC(=O)C1=C(N)Oc2c(c(=O)oc3ccccc23)C1c1cc(=O)oc2ccc(Cl)cc12 (centres undefined),1.56,62.2,6.25,25,12.5,1.56,1.56
N#CC1=C(N)Oc2c(c(=O)oc3ccccc23)C1c1cc(=O)oc2ccc(Cl)cc12 (centres undefined),3.25,43.3,6.25,25,25,6.25,6.25
CC(=O)Oc1ccccc1C(=O)O [ASPIRIN],–,36.2,–,–,–,–,–
Cc1ccc2c(C3C(C#N)=C(N)Oc4c3c(=O)oc3ccccc43)cc(=O)oc2c1 (centres undefined),6.25,69.1,1.56,1.56,1.56,6.25,1.56
O=C1CC(c2cc(=O)oc3c2ccc2ccccc23)c2c(c3ccccc3oc2=O)O1 (centres undefined),6.25,37.6,6.25,25,25,25,1.56
Cc1ccc2oc(=O)cc(C3CC(=O)Oc4c3c(=O)oc3ccccc43)c2c1 (centres undefined),6.25,31.4,1.56,50,12.5,3.25,25
O=C(O)CC(c1c(O)c2ccccc2oc1=O)c1cc(=O)oc2ccc(Cl)cc12 (centres undefined),1.56,61.2,1.56,25,3.25,3.25,25
Cc1ccc2c(C(CC(=O)O)c3c(O)c4ccccc4oc3=O)cc(=O)oc2c1 (centres undefined),3.25,76.4,3.25,6.25,3.25,25,6.25
Cc1ccc2oc(=O)cc(C3C(C#N)=C(N)Oc4c3c(=O)oc3ccccc43)c2c1 (centres undefined),1.56,11.2,6.25,6.25,6.25,6.25,25
COc1ccc2oc(=O)cc(C(CC(=O)O)c3c(O)c4ccccc4oc3=O)c2c1 (centres undefined),1.56,23.3,1.56,6.25,3.25,6.25,1.56
